Results reported in BindingDB's records for doi:10.1021/jm00014a008 (Sterling Winthrop Research, 1995).

Molecular target: Sodium channel protein type 5 subunit alpha (Homo sapiens, UniProt Q14524)
Experiment: Blockade of Na+ current in frog oocytes expressing human cardiac sodium channel (HH1)
In short: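 HH1 transcripts injected into Xenopus laevis oocytes, incubated at room temperature 24–72 h. Two-microelectrode voltage clamp (3 M KCl electrodes), bath NaCl 140, KCl 2, CaCl2 1.8, MgCl2 1, HEPES 5 mM, pH 7.5, 21–23 °C. Holding −100 mV; peak current at the I–V maximum measured before and after test agent; IC50 in μM.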

Sequence of Sodium channel protein type 5 subunit alpha (Q14524 whole entry): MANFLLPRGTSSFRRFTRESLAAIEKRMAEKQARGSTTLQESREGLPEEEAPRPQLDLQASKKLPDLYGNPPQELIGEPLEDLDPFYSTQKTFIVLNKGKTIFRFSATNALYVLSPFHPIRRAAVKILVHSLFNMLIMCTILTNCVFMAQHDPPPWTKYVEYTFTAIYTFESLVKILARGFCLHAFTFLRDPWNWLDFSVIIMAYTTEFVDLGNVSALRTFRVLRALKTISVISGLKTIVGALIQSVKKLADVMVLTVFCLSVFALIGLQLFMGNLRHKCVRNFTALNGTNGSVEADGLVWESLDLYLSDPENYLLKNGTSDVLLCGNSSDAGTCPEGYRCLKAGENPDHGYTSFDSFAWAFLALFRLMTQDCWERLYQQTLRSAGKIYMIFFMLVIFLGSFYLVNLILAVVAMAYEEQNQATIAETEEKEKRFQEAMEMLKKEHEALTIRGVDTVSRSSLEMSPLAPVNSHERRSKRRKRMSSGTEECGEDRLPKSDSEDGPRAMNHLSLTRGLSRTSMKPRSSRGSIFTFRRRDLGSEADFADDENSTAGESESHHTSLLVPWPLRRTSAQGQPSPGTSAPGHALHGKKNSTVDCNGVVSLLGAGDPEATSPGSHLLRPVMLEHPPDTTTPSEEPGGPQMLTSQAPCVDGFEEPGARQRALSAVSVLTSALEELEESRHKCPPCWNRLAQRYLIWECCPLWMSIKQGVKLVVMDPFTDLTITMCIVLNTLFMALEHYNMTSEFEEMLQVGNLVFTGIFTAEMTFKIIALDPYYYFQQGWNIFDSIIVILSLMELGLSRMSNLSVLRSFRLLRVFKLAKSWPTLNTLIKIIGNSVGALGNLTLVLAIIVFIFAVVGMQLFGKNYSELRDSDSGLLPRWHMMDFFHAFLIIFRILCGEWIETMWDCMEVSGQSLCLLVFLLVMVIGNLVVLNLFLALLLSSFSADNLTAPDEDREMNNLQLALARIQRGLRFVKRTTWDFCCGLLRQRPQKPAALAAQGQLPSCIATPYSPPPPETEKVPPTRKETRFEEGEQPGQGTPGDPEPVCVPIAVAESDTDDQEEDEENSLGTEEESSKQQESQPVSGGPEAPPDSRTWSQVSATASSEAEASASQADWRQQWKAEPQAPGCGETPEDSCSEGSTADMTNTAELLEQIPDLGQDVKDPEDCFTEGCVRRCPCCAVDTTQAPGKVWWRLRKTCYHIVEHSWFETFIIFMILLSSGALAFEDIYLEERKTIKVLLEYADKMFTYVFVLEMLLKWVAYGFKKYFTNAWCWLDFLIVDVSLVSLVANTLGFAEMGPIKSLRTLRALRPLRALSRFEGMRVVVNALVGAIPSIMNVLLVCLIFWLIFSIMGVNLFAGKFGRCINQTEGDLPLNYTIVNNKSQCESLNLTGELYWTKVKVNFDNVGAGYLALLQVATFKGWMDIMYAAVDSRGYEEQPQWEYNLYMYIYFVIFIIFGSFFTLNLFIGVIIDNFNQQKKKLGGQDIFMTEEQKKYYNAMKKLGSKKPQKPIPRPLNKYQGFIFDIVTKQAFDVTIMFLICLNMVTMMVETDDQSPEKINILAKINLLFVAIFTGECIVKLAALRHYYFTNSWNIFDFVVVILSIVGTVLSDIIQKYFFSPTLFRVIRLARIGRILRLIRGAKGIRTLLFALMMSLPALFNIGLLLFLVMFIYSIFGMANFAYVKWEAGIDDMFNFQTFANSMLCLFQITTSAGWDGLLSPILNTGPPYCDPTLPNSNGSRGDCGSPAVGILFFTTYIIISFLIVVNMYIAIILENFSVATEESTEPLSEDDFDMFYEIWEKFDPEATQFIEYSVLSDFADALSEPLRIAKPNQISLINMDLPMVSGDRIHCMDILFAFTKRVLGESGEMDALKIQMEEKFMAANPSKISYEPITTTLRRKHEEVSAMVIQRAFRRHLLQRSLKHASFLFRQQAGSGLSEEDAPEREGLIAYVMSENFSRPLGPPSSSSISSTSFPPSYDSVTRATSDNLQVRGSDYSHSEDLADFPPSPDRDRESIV

Which IC50 does the source give for `CSc1ccc([C@H]2N=C(OCc3ccc(NS(C)(=O)=O)cc3)N(C)Cc3ccccc32)cc1` here?
Its IC50 is greater than 30 µM.
